# Source: ChEMBL document CHEMBL1127446, “Structure-activity relationships of 1,2,4-triazolo[1,5-a] quinoxalines and their 1-deaza analogues imidazo[1,2-a]quinoxalines at the benzodiazepine receptor” (J Med Chem, 1994)
# Legend:
# [1] = target: T1, GABA-A receptor; anion channel (Bos taurus) (UniProt P10063+P08220+P20237+P08219+P10064+P22300); assay: GABA ratio is measured by IC50 (compound)/IC50 (compound at 10 uM GABA; type: protein-complex assay
# Outline: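 [³H]flunitrazepam (0.2 nM) displacement in bovine brain membranes; IC50 from log-probit plots, measured without and with 10 μM GABA. Ratio = IC50 without GABA / IC50 with GABA, from five independent experiments; compounds dissolved in DMSO.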
# [2] = target: T1, GABA-A receptor; anion channel (Bos taurus); assay: Binding affinity to BZR receptor of bovine cerebral cortex by [3H]flunitrazepam displacement at 10 uM; type: tissue-based
# Outline: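 Percent inhibition of specific binding measured with test compound at 10 μM, dissolved in DMSO.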
# [3] = target: GABA-A receptor; anion channel; assay: Binding affinity to BZR receptor on bovine cerebral cortex by [3H]flunitrazepam displacement.; type: tissue-based
# Outline: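 Compounds first screened at 10 μM, then IC50 from log-probit plots and Ki derived from it. Ki given as mean ± SEM of four determinations.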
Ratio [1],inhibition [2],Ki [3],Compound
0.8,,,Oc1nc2ccc(Cl)cc2n2nc(-c3ccsc3)nc12
,2%,,Cn1c(=O)c2nc(-c3ccccc3)cn2c2ccccc21
,,15.9 nM,O=c1[nH]c2ccc(Cl)cc2n2nc(-c3ccsc3)nc12
0.82,,32.8 nM,Oc1nc2ccc(Cl)cc2n2nc(-c3cccc(F)c3)nc12
1.09,,,Oc1nc2ccc(Cl)cc2n2nc(-c3cccs3)nc12
0.9,,67.5 nM,Oc1ccc(-c2nc3c(O)nc4ccccc4n3n2)cc1
0.77,,2.9 nM,Oc1nc2ccc(Cl)cc2n2nc(-c3ccccc3F)nc12
0.84,,9.8 nM,Oc1nc2ccc(Cl)cc2n2nc(-c3ccoc3)nc12
0.77,,13.2 nM,Oc1nc2ccc(Br)cc2n2nc(-c3ccco3)nc12
1.36,,42.3 nM,Oc1nc2ccccc2n2cc(-c3ccccc3)nc12
1.05,,71.2 nM,Oc1nc2ccccc2n2nc(-c3ccco3)nc12
0.88,,29.8 nM,Oc1ccc(-c2nc3c(O)nc4ccc(Cl)cc4n3n2)cc1
1.21,,56.4 nM,COc1ccc(-c2cn3c(n2)c(O)nc2ccccc23)cc1
,,5.4 nM,COc1ccc(-c2nc3c(=O)[nH]c4ccc(Cl)cc4n3n2)cc1
,,17.4 nM,O=c1[nH]c2ccc(Cl)cc2n2nc(-c3cccs3)nc12
1.13,,15.9 nM,Oc1nc2ccccc2n2cc(-c3cccs3)nc12
0.67,,14.5 nM,Oc1nc2ccc(Cl)cc2n2nc(-c3ccco3)nc12
1.04,,8.9 nM,Oc1nc2ccccc2n2nc(-c3ccccc3F)nc12
0.92,,21.8 nM,Oc1nc2ccccc2n2nc(-c3cccs3)nc12
1.04,,87.8 nM,COc1ccc(-c2nc3c(O)nc4ccccc4n3n2)cc1
1.03,,,COc1ccc(-c2nc3c(O)nc4ccc(Cl)cc4n3n2)cc1
